Test results as given in ChEMBL document CHEMBL1158767, “Cytotoxic steroidal saponins from the rhizomes of Asparagus oligoclonos” (J Nat Prod, 2005).
Converted amounts (≈) assume the structure as drawn.

Key:
Format in all cases: functional, cell-based
[1] = tested on: SK-MEL-2; test: Cytotoxicity against human SK-MEL-2 cells by SRB assay
Procedure, shortened: (§1)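 Standard sulforhodamine B assay on a panel of human tumour lines: A549 lung carcinoma, SK-OV-3 ovarian adenocarcinoma (from malignant ascites), SK-MEL-2 malignant melanoma (skin metastasis, thigh), XF-498 central nervous system tumour, and HCT 15 colon adenocarcinoma. Testing was done by an external pharmacology group.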

[2] = tested on: XF498; test: Cytotoxicity against human XF498 cells by SRB assay; procedure, shortened: as §1
[3] = tested on: SK-OV-3; test: Cytotoxicity against human SKOV3 cells by SRB assay; procedure, shortened: as §1
[4] = tested on: HCT-15; test: Cytotoxicity against human HCT15 cells by SRB assay; procedure, shortened: as §1
[5] = tested on: A549; test: Cytotoxicity against human A549 cells by SRB assay

Which IC50 [1] does the source give for `COc1cccc2c1C(=O)c1c(O)c3c(c(O)c1C2=O)C[C@@](O)(C(=O)CO)C[C@@H]3O[C@H]1C[C@H](N)[C@H](O)[C@H](C)O1` [DOXORUBICIN] here?
Its IC50 is 0.03 µg/mL (≈ 0.0552 µM).

And the IC50 [2]?
The IC50 was 0.12 µg/mL (≈ 0.221 µM).

What about the IC50 [3] of the same compound?
Its IC50 is 0.18 µg/mL (≈ 0.331 µM).

What about the IC50 [4] of the same compound?
Its IC50 is 0.08 µg/mL (≈ 0.147 µM).

With `C[C@H]1CC[C@@]2(OC1)O[C@H]1C[C@H]3[C@@H]4CC[C@@H]5C[C@@H](O[C@@H]6O[C@H](CO)[C@@H](O)[C@H](O)[C@H]6O[C@@H]6O[C@@H](CO)[C@H](O)[C@H](O)[C@H]6O)CC[C@]5(C)[C@H]4CC[C@]3(C)[C@H]1[C@@H]2C` (relative stereo) [ASPARANIN A] as the compound, how does the IC50 [1] read?
Its IC50 is 2.41 µg/mL (≈ 3.25 µM).

And the IC50 [5]?
Its IC50 is 2.05 µg/mL (≈ 2.77 µM).

And the IC50 [2]?
The IC50 was 2.56 µg/mL (≈ 3.46 µM).

And the IC50 [3]?
The IC50 was 2.43 µg/mL (≈ 3.28 µM).

And the IC50 [4]?
Its IC50 is 2.47 µg/mL (≈ 3.33 µM).

How did the IC50 [1] turn out when `C[C@H]1CC[C@@]2(OC1)O[C@H]1C[C@H]3[C@@H]4CC[C@@H]5C[C@@H](O[C@@H]6O[C@H](CO)[C@@H](O[C@@H]7O[C@@H](C)[C@H](O)[C@@H](O)[C@H]7O)[C@H](O)[C@H]6O[C@@H]6OC[C@@H](O)[C@H](O)[C@H]6O)CC[C@]5(C)[C@H]4CC[C@]3(C)[C@@]1(O)[C@@H]2C` (relative stereo) [ASPAOLIGONIN B] was run?
Its IC50 is 2.59 µg/mL (≈ 2.97 µM).

What about the IC50 [5] of the same compound?
The IC50 was 2.55 µg/mL (≈ 2.92 µM).

What about the IC50 [2] of the same compound?
The IC50 was 2.51 µg/mL (≈ 2.88 µM).

What about the IC50 [3] of the same compound?
The IC50 was 2.73 µg/mL (≈ 3.13 µM).

What about the IC50 [4] of the same compound?
The IC50 was 2.57 µg/mL (≈ 2.94 µM).

With `C[C@H]1CC[C@@]2(OC1)O[C@H]1C[C@H]3[C@@H]4CC[C@@H]5C[C@@H](O[C@@H]6O[C@H](CO)[C@@H](O)[C@H](O)[C@H]6O[C@@H]6O[C@@H](CO)[C@H](O)[C@H](O)[C@H]6O)CC[C@]5(C)[C@H]4CC[C@]3(C)[C@@]1(O)[C@@H]2C` (relative stereo) [ASPAOLIGONIN A] as the compound, how does the IC50 [1] read?
The IC50 was 2.53 µg/mL (≈ 3.34 µM).

And the IC50 [5]?
Its IC50 is 2.25 µg/mL (≈ 2.97 µM).

What about the IC50 [2] of the same compound?
The IC50 was 2.84 µg/mL (≈ 3.75 µM).

And the IC50 [3]?
The IC50 was 2.66 µg/mL (≈ 3.51 µM).

What about the IC50 [4] of the same compound?
The IC50 was 2.59 µg/mL (≈ 3.42 µM).
